Measured values collected from several papers.
Cell line: MCF7
Read-out: cell growth or viability

Structure (SMILES) | technique | time | IC50
CO[C@]1([C@@H]2CSC(=O)N2C2CCCC2)C[C@H]2C[C@@H](CC[C@H](C)/C=C\C=C\CC/C(C)=C\C(=O)O2)O1 | MTT | 72 h | 5.3 µM
O=C1[O][Pt]2([NH][C@@H]3CCCC[C@H]3[NH]2)[O]C1=O | MTT | 96 h | 2.6 µM
N[C@@H](Cc1ccc(N(CCCl)CCCl)cc1)C(=O)O | CCK-8 | 48 h | > 50 µM
CO[C@]1([C@@H]2CSC(=O)N2CCCO)C[C@H]2C[C@@H](CC[C@H](C)/C=C\C=C\CC/C(C)=C\C(=O)O2)O1 | MTT | 72 h | 19.2 µM
O=C(Oc1ccc(Cl)cc1)[c-]1cccc1.[Fe+2].c1cc[cH-]c1 | MTT | 72 h | 33 µM
C/C1=C/C(=O)O[C@@H]2C[C@@H](CC[C@H](C)/C=C\C=C\CC1)O[C@@](OCCc1ccccc1)([C@@H]1CSC(=O)N1)C2 | MTT | 72 h | 0.1 µM
C[C@@H]1O[C@@H](O[C@H]2C[C@@H](O)[C@]3(CO)[C@H]4[C@H](O)C[C@]5(C)[C@@H](C6=CC(=O)OC6)CC[C@]5(O)[C@@H]4CC[C@]3(O)C2)[C@H](O)[C@H](O)[C@H]1O | resazurin | 72 h | 0.053 µM
N.N.[Cl][Pt][Cl] | MTT | 48 h | 15.6 µM
C/C1=C/C(=O)O[C@@H]2C[C@@H](CC[C@H](C)/C=C\C=C\CC1)O[C@@](O)([C@@H]1CSC(=O)N1CO)C2 | MTT | 72 h | 0.12 µM
CC1c2c(c3ccccc3oc2=O)Oc2ncn(N)c(=N)c21 (centres unmarked) | MTT | 72 h | > 75 µM
CO[C@]1([C@@H]2CSC(=O)N2C(=O)c2ccccc2)C[C@H]2C[C@@H](CC[C@H](C)/C=C\C=C\CC/C(C)=C\C(=O)O2)O1 | MTT | 72 h | 0.55 µM
COc1cc2c3c(n(CCCN4CCOCC4)c(=O)c2cc1OC)-c1cc2c(cc1C3=O)OCO2 | – | 72 h | 0.288 µg/mL
[Cl-].[Cl-].[Co+2] | MTT | 48 h | > 150 µM
O=C(Oc1ccc(-n2cccc2)cc1)[c-]1cccc1.[Fe+2].c1cc[cH-]c1 | MTT | 72 h | 1.4 µM
COc1c2c(cc3c1OCO3)[C@]13C=C[C@H](OC)C[C@@H]1[N@](C2)C[C@H]3OC(=O)c1ccoc1 | WST-1 | – | > 10 µM
N.N.[Cl][Pt][Cl] | MTT | – | 10 µM
COCO[C@@H]1[C@H]2OC(C)(C)O[C@H]2[C@H](O[C@H]2C[C@H]3OC(C)(C)OC[C@]34[C@@H]3[C@@H](CC[C@]4(O)C2)[C@@]2(O)CC[C@H](CO)[C@@]2(C)C[C@H]3OCOC)O[C@H]1C | resazurin | 72 h | > 100 µM
CCN1C(=O)SC[C@H]1[C@@]1(O)C[C@H]2C[C@@H](CC[C@H](C)/C=C\C=C\CC/C(C)=C\C(=O)O2)O1 | MTT | 72 h | 0.95 µM
COc1c2ccoc2cc2oc(=O)ccc12 | WST-1 | 48 h | 34.5 µM
COc1ccc(/C=C\c2cc(OC)c(OC)c(OC)c2)cc1 | SRB | 48 h | 0.0048 µM
